Experiments:
P388 [1] = assay: Antitumor activity was determined against the ip implanted P388 leukemia in mice by percent increase in life span at 500 mg/kg (1 qd treatment schedule) dosage; assay type: functional, Mus musculus; conditions: route intraperitoneal
Summary of the method: (§1)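 DBA/2J mice, 23-33 g, in groups of 6, were inoculated ip with 1×10^6 P388 cells on day 0. Dosing was ip from 24 h on the stated schedules, in 0.9% NaCl with 0.5% Tween-80 (sonicated solution or suspension). Survival was followed daily until death or 45 days. Median T/C was calculated from survivors per NCI protocols, with ILS = (T/C − 1) × 100.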

L1210 [2] = assay: Antitumor activity against the ic implanted L1210 lymphoid leukemia in mice expressed as optimal dose (1 qd treatment schedule) required to produce greatest increase in life span was determined; assay type: functional, Mus musculus
Summary of the method: (§2)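 DBA/2J mice, groups of 6 (26-32 g), got 1 × 10^5 L1210 cells ic on day 0. Dosing was ip starting 24 h later, as a sonicated solution or suspension in 0.9% NaCl with 0.5% Tween-80, over a wide dose range. Mice were followed daily until death. Median survival T/C was taken from survivors per NCI protocols, and ILS = (T/C − 1) × 100. Active range means doses giving ILS ≥25%; optimal dose means greatest ILS.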

L1210 [3] = assay: Antitumor activity against ic implanted L1210 lymphoid leukemia in mice expressed as active dose range (1-5qd treatment schedule) required to produce increase in life span by >25% was determined; Range is 40-80; assay type: functional, Mus musculus; summary of the method: as §2
L1210 [4] = assay: Antitumor activity was determined against the ic implanted L1210 lymphoid leukemia in mice by range in survival days at 133 mg/kg (1,5,9qd treatment schedule) dosage; Range is 15-22; assay type: functional, Mus musculus
L1210 [5] = assay: Antitumor activity was determined against the ip implanted L1210 leukemia in mice by 45-day survivors in mice at 40 mg/kg (treatment of 1-5qd schedule) dosage; assay type: functional, Mus musculus; conditions: route intraperitoneal
Summary of the method: (§3)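 DBA/2J mice in groups of 6 (wt 23-28 g) were inoculated ip with 1×10^6 L1210 cells on day 0. Dosing was ip from 24 h, in 0.9% NaCl with 0.5% Tween-80 (conjugates sonicated), across a range of doses. Mice were observed daily until death or 45 days. Median T/C was computed from survivors per NCI protocols, and ILS = (T/C − 1)×100.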

P388 [6] = assay: Antitumor activity was determined against the ip implanted P388 leukemia in mice by percent median survival rate (treated/control) at 60 mg/kg (1-5qd treatment schedule) dosage; >45.0/11.0; assay type: functional, Mus musculus; conditions: route intraperitoneal
P388 [7] = assay: Antitumor activity was determined against the ip implanted P388 leukemia in mice by range in survival days at 500 mg/kg (1 qd treatment schedule) dosage; Range is 35->45; conditions: route intraperitoneal
L1210 [8] = assay: Antitumor activity was determined against the ic implanted L1210 lymphoid leukemia in mice by percent increase in life span at 100 mg/kg (treatment of 1-9qd schedule) dosage; assay type: functional, Mus musculus; summary of the method: as §2
L1210 [9] = assay: Antitumor activity was determined against the ip implanted L1210 leukemia in mice by 45-day survivors in mice at 200 mg/kg (treatment of 1-5qd schedule) dosage; assay type: functional, Mus musculus; conditions: route intraperitoneal; summary of the method: as §3
CML/BC = assay: Compound was tested for the inhibition of CML/BC(chronic myeloid leukemia, blast crisis); assay type: functional, cell-based; conditions: Homo sapiens
Summary of the method: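 Human leukemia and solid tumor cells in culture were exposed to compound for 48 h. Viability was scored by trypan blue dye exclusion. IC50 (50% inhibition) was estimated from response curves of three separate experiments.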

L1210 [10] = assay: Antitumor activity against the ic implanted L1210 lymphoid leukemia in mice expressed as optimal dose (1 qd treatment schedule) required to produce greatest increase in life span was determined
L1210 [11] = assay: Antitumor activity was determined against the ip implanted L1210 leukemia in mice by percent median survival rate (treated/control) at 400 mg/kg (treatment of 1qd schedule) dosage; 27.5/7.0; assay type: functional, Mus musculus; conditions: route intraperitoneal
Summary of the method: (§4)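 DBA/2J mice, 23-28 g, in groups of 6, were inoculated ip with 1×10^6 L1210 cells on day 0. Dosing was ip starting 24 h later on the stated daily schedules. Conjugates were given as sonicated solutions and reference prodrugs as suspensions in 0.9% NaCl with 0.5% Tween-80. Mice were observed daily until death or 45 days. Median survival T/C was calculated from survivors per NCI protocols.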

L1210 [12] = assay: Antitumor activity against ip implanted L1210 leukemia in mice expressed as active dose range (1 qd treatment schedule) required to produce increase in life span by >25% was determined; Range is 300-400; assay type: functional, Mus musculus
Summary of the method: (§5)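 DBA/2J mice, groups of 6 (23-28 g), were inoculated ip with 1 × 10^6 L1210 cells on day 0. Dosing was ip from 24 h, in 0.9% NaCl with 0.5% Tween-80 (sonicated solution or suspension). Mice were observed daily until death or day 45. Median survival T/C followed NCI protocols, and ILS = (T/C − 1) × 100. Active range means doses giving ILS ≥25%; optimal dose means greatest ILS.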

L1210 [13] = assay: Antitumor activity was determined against the ip implanted L1210 leukemia in mice by range in survival days at 80 mg/kg (treatment of 1-5qd schedule) dosage; Range is 21-30; assay type: functional, Mus musculus; conditions: route intraperitoneal; summary of the method: as §4
P388 [14] = assay: Antitumor activity was determined against the ip implanted P388 leukemia in mice by percent increase in life span at 60 mg/kg (treatment of 1-5qd schedule) dosage; assay type: functional, Mus musculus; conditions: route intraperitoneal; summary of the method: as §1
L1210 [15] = assay: Antitumor activity against ic implanted L1210 lymphoid leukemia in mice expressed as active dose range (1-5qd treatment schedule) required to produce increase in life span by >25% was determined; Range is 40-100; assay type: functional, Mus musculus; summary of the method: as §2
L1210 [16] = assay: Antitumor activity was determined against the ic implanted L1210 lymphoid leukemia in mice by range in survival days at 500 mg/kg (treatment of 1qd schedule) dosage; Range is 18-23
L1210 [17] = assay: Antitumor activity was determined against the ip implanted L1210 leukemia in mice by median survival time at 100 mg/kg (treatment of 1-5qd schedule) dosage; 23.0/7.0; conditions: route intraperitoneal
L1210 [18] = assay: Antitumor activity against ip implanted L1210 leukemia in mice expressed as active dose range (1-5qd treatment schedule) required to produce increase in life span by >25% was determined; 60-100; assay type: functional, Mus musculus; summary of the method: as §5
L1210 [19] = assay: Antitumor activity was determined against the ip implanted L1210 leukemia in mice by change in […] at 100 mg/kg (treatment of 1-5qd schedule) dosage; assay type: functional, Mus musculus; conditions: route intraperitoneal
Summary of the method: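 DBA/2J mice, 6 per group (wt 23-28 g), inoculated ip with 1×10^6 L1210 cells on day 0. Treatment was given ip in 0.9% NaCl with 0.5% Tween-80, starting 24 h later. Weight change was taken on day 8. Mice were observed daily until death or 45 days. Median survival T/C and %ILS = (T/C − 1) × 100 came from survivors per NCI protocols, and 45-day survivors were counted.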

P388 [20] = assay: Antitumor activity was determined against the ip implanted P388 leukemia in mice by 45-day survivors in mice at 67 mg/kg (treatment of 1,5,9qd schedule) dosage; assay type: functional, Mus musculus; conditions: route intraperitoneal; summary of the method: as §1

Question: Which results are given for CCCCCCCCCCCCCCCC(=O)OC[C@H](COP(=O)(O)OP(=O)(O)OC[C@H]1O[C@@H](n2ccc(N)nc2=O)[C@@H](O)[C@@H]1O)OC(=O)CCCCCCCCCCCCCCC?
Answer: ILS (P388 [1]): >309; Optimal dose (L1210 [2]): 300 mg; Active dose range (L1210 [3]): 40 mg/kg/day; Range (L1210 [4]): 15; Survivors (L1210 [5]): 1; T/C (P388 [6]): >45%; Range (P388 [7]): 35

Question: Nc1ccn([C@@H]2O[C@H](CO)[C@@H](O)[C@@H]2O)c(=O)n1 [CYTARABINE] was tested. Which ILS (L1210 [8]) did it give?
Answer: The ILS was 100.

Question: And the Survivors (L1210 [9])?
Answer: Its Survivors is 0.

Question: What about the IC50 (CML/BC) of the same compound?
Answer: Its IC50 is 210 nM.

Question: Which results are given for CCCCCCCCCCCCCCCCOCC(COP(=O)(O)OP(=O)(O)OC[C@H]1O[C@@H](n2ccc(N)nc2=O)[C@@H](O)[C@@H]1O)OC(=O)CCCCCCCCCCCCCCC (mixture of isomers)?
Answer: Optimal dose (L1210 [10]): 500 mg; T/C (L1210 [11]): 27.5%; Active dose range (L1210 [12]): 300 mg/kg/day; Range (L1210 [13]): 21; ILS (P388 [14]): >309; Active dose range (L1210 [15]): 40 mg/kg/day; Range (L1210 [16]): 18

Question: What does the source list for CCCCCCCCCCCCCCCCCCOCC(COP(=O)(O)OP(=O)(O)OC[C@H]1O[C@@H](n2ccc(N)nc2=O)[C@@H](O)[C@@H]1O)OC(=O)CCCCCCCCCCCCCCC (mixture of isomers)?
Answer: median survival time (L1210 [17]): 23 days; Active dose range (L1210 [18]): 60 mg/kg/day; Weight change (L1210 [19]): -0.95 g mouse-1; Survivors (P388 [20]): 0

Reference: ChEMBL document CHEMBL1123247, “Nucleoside conjugates. 7. Synthesis and antitumor activity of 1-beta-D-arabinofuranosylcytosine conjugates of ether lipids” (J Med Chem, 1986)
